Common to all, as to format: functional
Common to all, as to settings: route oral

For test [1], the system named is Rattus norvegicus. Description: Inhibition of Zymosan-induced rat's paw edema(ZPE) after peroral administration of 100 mg/kg dose. The method in brief:
(§1)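 Male Wistar rats (about 150 g) were dosed orally with compound suspended in 5% arabic gum, 1 h before a subplantar hind-paw injection of 0.1 mL saline. The irritant was 1% zymosan for 33 or 1% λ-carrageenin for 34. Paw volume was measured by plethysmograph before dosing and at 4 h (zymosan) or 3 h (carrageenin). Swelling is relative to initial volume, as mean ± SEM. % inhibition is versus the control group's mean swelling.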

In test [2] the test system is Rattus norvegicus. The test is described as follows: Compound was tested for the inhibition of rat reversed passive Arthus pleurisy after peroral administration of 100 mg/kg dose at 0.71 mL of exudate volume with 0.84 mL of control (injected intrapleurally). The method in brief:
(§2)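 Male Wistar rats (about 250 g) were given compound orally before the antiserum. Under ether anesthesia, 0.2 mL rabbit anti-egg albumin antiserum was injected intrapleurally. After 30 min, egg albumin (15 mg/100 g body weight in 0.1 mL saline) was given iv. Rats were killed 4.5 h later and the thoracic cavity was rinsed with 5 mL saline. Exudate volume and infiltrated cell number were measured, with inhibition % versus controls as mean ± SEM.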

The subject of test [3] is Rattus norvegicus. Description: Compound was tested for the inhibition of rat reversed passive Arthus pleurisy after peroral administration of 100 mg/kg dose at 4.4*10e6 no of cells with 5.72*10e6 cells of control. The method in brief:
(§3)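 Male Wistar rats (about 250 g) under ether received 0.2 mL rabbit anti-egg-albumin antiserum intrapleurally. Thirty min later they got 15 mg EA/100 g body weight in 0.1 mL saline iv. Compounds were given orally beforehand. Rats were killed 4.5 h after induction and the thoracic cavity rinsed with 5 mL saline. Exudate volume and infiltrated cell count were read as mean ± SE. % inhibition is versus control.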

In test [4] the test system is Rattus norvegicus. The test is described as follows: Antiinflammatory activity on Carrageenan rat's paw edema(CPE) after peroral administration of 100 mg/kg dose with control swelling of 64.2%. On the technique in general: Carrageenan injected into the paw causes an acute inflammation.
For test [5], the system named is Rattus norvegicus. The test is described as follows: Antiinflammatory activity on Zymosan-induced rat's paw edema(ZPE) after peroral administration of 100 mg/kg dose with control swelling of 71.7%. The method in brief: (§4)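 Male Wistar rats weighing about 150 g were dosed orally with compound suspended in 5% arabic gum. 1 h later, 1% zymosan in 0.1 mL saline was injected subplantarly into the hind paw. Paw volume was measured by plethysmograph before dosing and 4 h after zymosan, with edema as the volume difference. Inhibition % was derived from mean swelling versus the control group.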

Test [6] has as its system Rattus norvegicus. Description: Inhibition of carrageenan-induced rat's paw edema (CPE) after peroral administration of 100 mg/kg dose. The method in brief:
as §1

For test [7], the system named is Rattus norvegicus. Description: Compound was tested for the inhibition of rat reversed passive Arthus pleurisy after peroral administration of 100 mg/kg dose at 0.8 mL of exudate volume with 0.84 mL of control (injected intrapleurally). In short, it runs like this: as §2
Test [8] concerns Rattus norvegicus. The test is described as follows: Compound was tested for the inhibition of rat reversed passive Arthus pleurisy after peroral administration of 100 mg/kg dose at 4.47*10e6 no of cells with 5.72*10e6 cells of control. The method in brief:
as §3

The test system of test [9] is Rattus norvegicus. The test is described as follows: Antiinflammatory activity on Carrageenan rat's paw edema(CPE) after peroral administration of 100 mg/kg dose with control swelling of 68.1%.
The subject of test [10] is Rattus norvegicus. Description: Antiinflammatory activity on Zymosan-induced rat's paw edema(ZPE) after peroral administration of 100 mg/kg dose with control swelling of 62.8%. The method in brief:
as §4

The test system of test [11] is Rattus norvegicus. The test is described as follows: Compound was tested for the inhibition of rat reversed passive Arthus pleurisy after peroral administration of 100 mg/kg dose at 6.01*10e6 no of cells with 7.4*10e6 cells of control. The method in brief: as §3
Test [12] deals with Rattus norvegicus. The test is described as follows: Compound was tested for the inhibition of rat reversed passive Arthus pleurisy after peroral administration of 100 mg/kg dose at 0.65 mL of exudate volume with 0.82 mL of control (injected intrapleurally). The method in brief:
as §3

Test [13] concerns Rattus norvegicus. Description: Compound was tested for the inhibition of rat reversed passive Arthus pleurisy after peroral administration of 100 mg/kg dose at 3.43+/-0.11*10e6 no of cells with 3.62*10e6 cells of control. In short, it runs like this: as §3
Test [14] relates to Rattus norvegicus. Description: Compound was tested for the inhibition of rat reversed passive Arthus pleurisy after peroral administration of 100 mg/kg dose at 0.62 mL of exudate volume with 0.54 mL of control (injected intrapleurally). The method in brief: as §2
Test [15] has as its system Rattus norvegicus. The test is described as follows: Antiinflammatory activity on Zymosan-induced rat's paw edema(ZPE) after peroral administration of 100 mg/kg dose with control swelling of 62.0%. The method in brief: as §4
The test system of test [16] is Rattus norvegicus. Description: Antiinflammatory activity on Carrageenan rat's paw edema(CPE) after peroral administration of 100 mg/kg dose with control swelling of 74.7%.
Test [17] concerns Rattus norvegicus. Description: Compound was tested for the inhibition of rat reversed passive Arthus pleurisy after peroral administration of 100 mg/kg dose at 3.74*10e6 no of cells with 7.4*10e6 cells of control. In short, it runs like this: as §3
Test [18] relates to Rattus norvegicus. The test is described as follows: Compound was tested for the inhibition of rat reversed passive Arthus pleurisy after peroral administration of 100 mg/kg dose at 0.64 mL of exudate volume with 0.82 mL of control (injected intrapleurally). In short, it runs like this:
as §2

In test [19] the test system is Rattus norvegicus. The test is described as follows: Compound was tested for the inhibition of rat reversed passive Arthus pleurisy after peroral administration of 100 mg/kg dose at 4.81*10e6 no of cells with 5.72*10e6 cells of control. The method in brief: as §3

A word on the inhibition in vivo: it is the relative decrease from the control value, in per cent.

`COc1ccccc1NC(=O)c1c(O)c2cccnc2n(-c2ccccc2)c1=O`: the inhibition in vivo at 100 mg/kg in the test on Rattus norvegicus [1] is 8.1%; in the test on Rattus norvegicus [2], 16.7%; in the test on Rattus norvegicus [3], 26.8%; in the test with Rattus norvegicus [6], -10.1%. In addition, the Swelling with Rattus norvegicus [4] amounted to 70.7%; in the test with Rattus norvegicus [5], 65.9%.

Take `COc1ccc(NC(=O)c2c(O)c3cccnc3n(-c3ccccc3)c2=O)cc1`: the inhibition in vivo at 100 mg/kg with Rattus norvegicus [7] is 5.1%; with Rattus norvegicus [1], 0.3%; in the test on Rattus norvegicus [8], 25.4%; in the test with Rattus norvegicus [6], -1.9%. In addition, the Swelling is on record as 69.4% in the test on Rattus norvegicus [9] and 62.6% with Rattus norvegicus [10].

As to `O=C(Nc1ccc(Cl)nc1)c1c(O)c2cccnc2n(-c2ccccc2)c1=O`, the inhibition in vivo at 100 mg/kg with Rattus norvegicus [1] was 9.2%; in the test with Rattus norvegicus [11], 18.8%; in the test on Rattus norvegicus [12], 20.7%; in the test on Rattus norvegicus [6], -4%. Also, the Swelling with Rattus norvegicus [4] is on record as 66.8%; with Rattus norvegicus [5] it was 65.1%.

For `O=C(Nc1ccc(Cl)cc1)c1c(O)c2cccnc2n(-c2ccccc2)c1=O`, the inhibition in vivo at 100 mg/kg is 18.8% with Rattus norvegicus [13], -16.3% in the test on Rattus norvegicus [14], 11.6% in the test on Rattus norvegicus [1] and 2.5% with Rattus norvegicus [6]. Further, the Swelling in the test on Rattus norvegicus [9] was 66.4%; in the test on Rattus norvegicus [15], 54.8%.

`CCOC(=O)c1c(O)c2cccnc2n(-c2ccccc2)c1=O`: the inhibition in vivo at 100 mg/kg with Rattus norvegicus [1] came to 23.5%; with Rattus norvegicus [6], 15.5%. Moreover, the Swelling is 63.1% in the test on Rattus norvegicus [16] and 47.2% in the test with Rattus norvegicus [15].

Take `O=C(NCc1ccncc1)c1c(O)c2cccnc2n(-c2ccccc2)c1=O`: the inhibition in vivo at 100 mg/kg with Rattus norvegicus [17] amounted to 49.5%; with Rattus norvegicus [1] it was 10%; in the test on Rattus norvegicus [18] it was 22%; with Rattus norvegicus [6], 15.4%. For the same molecule, the figures for the Swelling in the test with Rattus norvegicus [4] and with Rattus norvegicus [5] were 54.3% and 64.5%, respectively.

Turning to `O=C(Nc1ccc([N+](=O)[O-])cc1)c1c(O)c2cccnc2n(-c2ccccc2)c1=O`, the inhibition in vivo at 100 mg/kg was -7.6% with Rattus norvegicus [1], 16.7% in the test with Rattus norvegicus [2], 18.5% with Rattus norvegicus [19] and -25.8% with Rattus norvegicus [6]. For the same molecule, the Swelling with Rattus norvegicus [9] is on record as 85.7%; with Rattus norvegicus [10], 67.6%.
